Results published in publication PMC4582152 (International Journal of Biological Sciences, 2015).

What was measured:
DhelOBP21-I84N mutant = test: Competitive fluorescence binding assay with 1-NPN as probe, mutant I84N; parameters: species or system Dastarcus helophoroides
Procedure, shortened: (§1)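 Competitive displacement at pH 7.4 or pH 5.0: 2 μM recombinant protein with a standard concentration of 1-NPN, titrated with aliquots of odorant volatiles (stocks in methanol). Fluorescence is read as for the 1-NPN titration. IC50 is the competitor concentration that halves the initial fluorescence. Ki = IC50/(1+[1-NPN]/K1-NPN), using the Scatchard Kd. Three independent measurements; reported as 1/Ki*1000.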

DhelOBP21-T119N mutant = test: Competitive fluorescence binding assay with 1-NPN as probe, mutant T119N; parameters: species or system Dastarcus helophoroides; details: for Binding ability of mutant T119N compared with DhelOBP-WT: pH 7.4; for Binding affinity of mutant T119N compared with DhelOBP-WT: pH 5.0
Procedure, shortened: as §1

SMILES	Binding affinity of mutant I84N compared with DhelOBP-WT (DhelOBP21-I84N mutant; pH 5.0)	Binding ability of mutant T119N compared with DhelOBP-WT (DhelOBP21-T119N mutant)	Binding affinity of mutant T119N compared with DhelOBP-WT (DhelOBP21-T119N mutant)	Binding affinity of mutant I84N compared with DhelOBP-WT (DhelOBP21-I84N mutant; pH 7.4)
Cc1cc(C(C)(C)C)c(O)c(C(C)(C)C)c1 [Butylated hydroxytoluene, butylated hydroxytoluene]	relatively higher affinities	greater binding ability	–	–
C=C1C2CCC(C2)C1(C)C (stereo not shown) [Camphene, camphene]	did not show any apparent difference	declined significantly	did not show any apparent difference	–
CC12CCC(CC1=O)C2(C)C (stereo not shown) [Camphor, camphor]	did not show any apparent difference	–	did not show any apparent difference	–

Second part, the compound after the results:

Binding affinity of mutant I84N compared with DhelOBP-WT (DhelOBP21-I84N mutant; pH 5.0)	Binding ability of mutant T119N compared with DhelOBP-WT (DhelOBP21-T119N mutant)	Binding affinity of mutant T119N compared with DhelOBP-WT (DhelOBP21-T119N mutant)	Binding affinity of mutant I84N compared with DhelOBP-WT (DhelOBP21-I84N mutant; pH 7.4)	SMILES
–	declined significantly	–	–	C=CC(=C)CCC=C(C)C [Myrcene, myrcene]
–	–	relatively higher affinity	better than with DhelOBP-WT	CC1=CCC(=C(C)C)CC1 [Terpinolene]
